Measurements of several laboratories.
Effect on: metabolic stability
Host: mouse
Matrix: liver microsomes

Compound	conditions	microsomal CLint [µL/min/mg]
CC1(C)NC(=O)N(c2ccc3c(c2)OC(F)(F)O3)C1=O		< 7
O=c1c2c([nH]c3cc(OCc4ccc(OC(F)(F)F)cc4)ccc13)CCCC2	1 µM, pH 7.4	19.7
CCN(CC)CCNC(=O)c1c(C)[nH]c(/C=C2\C(=O)Nc3ccc(F)cc32)c1C		41
O=C(O)Cc1ccccc1Nc1c(Cl)cccc1Cl		31.2
CC1(C)NC(=O)N(c2ccc(F)c(CC(F)(F)F)c2)C1=O		< 7
O=c1c2c([nH]c3c(Oc4ccc(OC(F)(F)F)cc4)cccc13)CCCC2	1 µM, pH 7.4	8.33
CC1(C)NC(=O)N(c2cccc(C(F)(F)F)n2)C1=O		< 7
CCN(CC)CCCOc1ccc2c(=O)c3c([nH]c2c1)CCCC3	1 µM, pH 7.4	7.94
CCCCCCCCCCCCCCCC(=O)NCCOC(=O)C[C@@H](CN)CC(C)C	1 µM, pH 7.4	14.6
CC(C)c1cc(C(=O)NCCN)c2cnn(C(C)C)c2n1		< 9.6
Cc1[nH]c(C)c(S(=O)(=O)Nc2ccc(C(F)(F)F)c(Cl)c2)c1C(=O)N(C)C		179
CC1(C)NC(=O)N(c2cc(C(F)(F)F)c(F)cc2C#N)C1=O		< 7
CC(C)(C)OC(=O)N1CCC(Oc2ccc3c(=O)c4c(F)cc(Cl)cc4[nH]c3c2)CC1	1 µM, pH 7.4	12.5
CC1(C(F)F)NC(=O)N(c2ccc(F)c(C(F)(F)F)c2)C1=O (stereo not shown)		< 7
O=c1c2c([nH]c3cc(OC(F)(F)F)ccc13)CCCC2	1 µM, pH 7.4	139
CC(C)n1ncc2c(C(=O)NC(C)(C)CN)cc(C3CC3)nc21		19.1
CONC(=O)c1cccc2c1cc(C)n2-c1nc2c(c(NCc3ccccc3)n1)CCCN2	1 µM, pH 7.4	619
CC(C)n1ncc2c(C(=O)NCC(C)(C)N(C)C)cc(C3CC3)nc21		30.4
Cc1[nH]c(C)c(S(=O)(=O)Nc2ccc(C(F)(F)F)c(Cl)c2)c1C(=O)N1CCC(F)(F)C1		59
